# Source: ChEMBL document CHEMBL1781938, “New 3-, 8-disubstituted pyrazolo[5,1-c][1,2,4]benzotriazines useful for studying the interaction with the HBp-3 area (hydrogen bond point area) in the benzodiazepine site on the γ-aminobutyric acid type A (GABAA) receptor” (Bioorg Med Chem, 2011)
# Experiments:
# [1] = Displacement of [3H]Ro151788 from bovine GABA-A receptor; design: species or system Bos taurus
# In short: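 Competition binding against [3H]flumazenil (Ro 15-1788) at the benzodiazepine site, using bovine cerebral cortex membranes diluted in 50 mM Tris–citrate pH 7.4. Protein was measured by the Lowry method. Each compound was run at six or more concentrations. Ki was derived only for compounds giving more than 80% inhibition of specific binding at 10 µM.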
# Bos taurus = species on record: Bos taurus; test: Displacement of [3H]Ro151788 from bovine GABA-A receptor at 10 uM
# In short: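 Bovine cerebral cortex membranes diluted in 50 mM Tris–citrate buffer pH 7.4, with protein measured by Lowry. Specific binding of [3H]flumazenil (Ro 15-1788) was read as percent inhibition with test compound at a fixed 10 µM. Compounds inhibiting by more than 80% went on to Ki determination.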
Compound,Ki [1],Activity (Bos taurus)
CC(C)(C)OC(=O)n1cccc1-c1ccc2c(c1)n1ncc(C(=O)OCc3cccs3)c1n[n+]2[O-],0.395 µM,> 80%
[O-][n+]1nc2c(I)cnn2c2cc(-c3ccncc3)ccc21,2.38 µM,> 80%
O=C(c1ccco1)c1cnn2c1n[n+]([O-])c1ccc(-c3ccc[nH]3)cc12,0.063 µM,> 80%
[O-][n+]1nc2c(-c3ccsc3)cnn2c2cc(-c3cccs3)ccc21,0.37 µM,> 80%
COc1ccc(-c2ccc3c(c2)n2ncc(C(=O)OCc4cccs4)c2n[n+]3[O-])cc1,0.0294 µM,> 80%
[O-][n+]1nc2c(I)cnn2c2cc(-c3ccccc3O)ccc21,2.48 µM,> 80%
[O-][n+]1nc2c(-c3ccc[nH]3)cnn2c2cc(-c3ccsc3)ccc21,0.0483 µM,> 80%
[O-][n+]1nc2c(-c3ccsc3)cnn2c2cc(-c3ccsc3)ccc21,0.357 µM,> 80%
[O-][n+]1nc2c(I)cnn2c2cc(-c3ccsc3)ccc21,0.056 µM,> 80%
[O-][n+]1nc2c(-c3ccsc3)cnn2c2cc(-c3ccccc3)ccc21,0.642 µM,> 80%
COc1ccc(-c2ccc3c(c2)n2ncc(I)c2n[n+]3[O-])cc1,0.241 µM,> 80%
[O-][n+]1nc2c(I)cnn2c2cc(-c3ccc[nH]3)ccc21,0.025 µM,> 80%
[O-][n+]1nc2c(-c3ccco3)cnn2c2cc(-c3ccsc3)ccc21,0.0269 µM,> 80%
COc1ccccc1-c1ccc2c(c1)n1ncc(I)c1n[n+]2[O-],0.305 µM,> 80%
[O-][n+]1nc2c(-c3ccsc3)cnn2c2cc(-c3ccc[nH]3)ccc21,0.0194 µM,> 80%
[O-][n+]1nc2c(I)cnn2c2cc(-c3cccs3)ccc21,0.202 µM,> 80%
COc1ccc(-c2ccc3c(c2)n2ncc(-c4ccsc4)c2n[n+]3[O-])cc1,0.817 µM,> 80%
COc1ccc(-c2ccc3c(c2)n2ncc(C(=O)c4ccco4)c2n[n+]3[O-])cc1,0.239 µM,> 80%
[O-][n+]1nc2c(I)cnn2c2cc(-c3ccco3)ccc21,0.19 µM,> 80%
COC(=O)c1cnn2c1n[n+]([O-])c1ccc(-c3ccc[nH]3)cc12,0.0149 µM,> 80%
O=C(c1ccco1)c1cnn2c1n[n+]([O-])c1ccc(-c3ccco3)cc12,0.857 µM,> 80%
[O-][n+]1nc2c(-c3ccsc3)cnn2c2cc(-c3ccco3)ccc21,0.209 µM,> 80%
O=C(OCc1cccs1)c1cnn2c1n[n+]([O-])c1ccc(-c3ccco3)cc12,0.0548 µM,> 80%
